According to ChEMBL document CHEMBL2321702, “Synthesis and antimalarial efficacy of two-carbon-linked, artemisinin-derived trioxane dimers in combination with known antimalarial drugs” (J Med Chem, 2013):

Key:
Plasmodium berghei [1] = experiment: Antimalarial activity against Plasmodium berghei ANKA infected in C57BL/6J mouse assessed as average survival time at 6 mg/kg, po in presence of Mef-HCl (reference value: 7.3 days); assay type: functional
Method in brief: (§1)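 Male C57BL/6J mice (5 weeks old, about 20 g; four per group) were infected with P. berghei ANKA (2×10^7 parasitized erythrocytes). After 24 h, each received a single 200 μL oral gavage of trioxane 6 mg/kg plus mefloquine hydrochloride 18 mg/kg in 7:3 Tween:EtOH diluted with water. Blood parasitemia was read on day 3, and survival was followed to day 60 against untreated mice.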

Plasmodium berghei [2] = experiment: Antimalarial activity against Plasmodium berghei ANKA infected in C57BL/6J mouse assessed as suppression of blood parasitemia level at 6 mg/kg, po measured on day 3 relative to vehicle-treated control in presence of lumefantrine; assay type: functional
Method in brief: (§2)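 P. berghei ANKA infection (2×10^7 parasitized erythrocytes) in male C57BL/6J mice, four per group. A single oral dose was given 24 h post-infection: trioxane 6 mg/kg plus lumefantrine 18 mg/kg. Day-3 blood parasitemia was compared with vehicle mice, and survival was tracked up to 60 days.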

Plasmodium berghei [3] = experiment: Antimalarial activity against Plasmodium berghei ANKA infected in C57BL/6J mouse assessed as suppression of blood parasitemia level at 150 mg/kg, po measured on day 3 relative to vehicle-treated control; assay type: functional
Method in brief: (§3)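 Single-dose oral monotherapy without adjuvant, at 120 or 150 mg/kg, given by gavage 24 h after infecting male C57BL/6J mice (four per group) with 2×10^7 P. berghei ANKA-parasitized erythrocytes. Blood parasitemia was measured on day 3 relative to vehicle controls. Survival was recorded over a 60-day study.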

Plasmodium berghei [4] = experiment: Antimalarial activity against Plasmodium berghei ANKA infected in C57BL/6J mouse assessed as suppression of blood parasitemia level at 6 mg/kg, po measured on day 3 relative to vehicle-treated control in presence of mef-HCl; assay type: functional; method in brief: as §1
Plasmodium berghei [5] = experiment: Antimalarial activity against Plasmodium berghei ANKA infected in C57BL/6J mouse assessed as average survival time at 150 mg/kg, po (reference value: 8.8 days); assay type: functional; method in brief: as §3
Mus musculus = experiment: Toxicity in po dosed C57BL/6J mouse infected with Plasmodium berghei ANKA assessed as average body weight gain measured on day 3 (reference value: 7.7 g); assay type: organism-based; conditions: in vivo
Plasmodium berghei [6] = experiment: Antimalarial activity against Plasmodium berghei ANKA infected in C57BL/6J mouse assessed as suppression of blood parasitemia level at 6 mg/kg, po measured on day 3 relative to vehicle-treated control in presence of mefloquine; assay type: functional; method in brief: as §1
Plasmodium berghei [7] = experiment: Antimalarial activity against Plasmodium berghei ANKA infected in C57BL/6J mouse assessed as average survival time at 6 mg/kg, po in presence of lumefantrine (reference value: 8.8 days); assay type: functional; method in brief: as §2
Plasmodium berghei [8] = experiment: Antimalarial activity against Plasmodium berghei ANKA infected in C57BL/6J mouse assessed as average survival time at 6 mg/kg, po in presence of mefloquine (reference value: 8.8 days); assay type: functional; method in brief: as §1
Plasmodium berghei [9] = experiment: Antimalarial activity against Plasmodium berghei ANKA infected in C57BL/6J mouse assessed as suppression of blood parasitemia level at 120 mg/kg, po measured on day 3 relative to vehicle-treated control; assay type: functional; method in brief: as §3
Plasmodium berghei [10] = experiment: Antimalarial activity against Plasmodium berghei ANKA infected in C57BL/6J mouse assessed as average survival time at 120 mg/kg, po (reference value: 7.3 days); assay type: functional; method in brief: as §3

Row | SMILES | MST (Plasmodium berghei [1]) | Activity (Plasmodium berghei [2]) | Activity (Plasmodium berghei [4]) | Activity (Plasmodium berghei [6]) | MST (Plasmodium berghei [7]) | MST (Plasmodium berghei [8]) | further results
1 | C#CCO/N=C(/C[C@H]1O[C@@H]2O[C@@]3(C)CC[C@H]4[C@H](C)CC[C@@H]([C@H]1C)[C@@]24OO3)[C@H]1O[C@@H]2O[C@@]3(C)CC[C@H]4[C@H](C)CC[C@@H]([C@H]1C)[C@@]24OO3 | 60 days | >99.9% | >99.9% | >99.9% | 60 days | – | Activity (Plasmodium berghei [3]): >99.9%; MST (Plasmodium berghei [5]): 46.8 days; Activity (Mus musculus): 12 g
2 | C[C@H]1[C@@H](/C(C[C@H]2O[C@@H]3O[C@@]4(C)CC[C@H]5[C@H](C)CC[C@@H]([C@H]2C)[C@@]35OO4)=N\OC(=O)N(C)C)O[C@@H]2O[C@@]3(C)CC[C@H]4[C@H](C)CC[C@@H]1[C@@]24OO3 | – | – | >99.9% | – | – | – | –
3 | CC(=O)O/N=C(/C[C@H]1O[C@@H]2O[C@@]3(C)CC[C@H]4[C@H](C)CC[C@@H]([C@H]1C)[C@@]24OO3)[C@H]1O[C@@H]2O[C@@]3(C)CC[C@H]4[C@H](C)CC[C@@H]([C@H]1C)[C@@]24OO3 | – | – | >99.9% | – | – | – | –
4 | COP(=O)(OC)O/N=C(/C[C@H]1O[C@@H]2O[C@@]3(C)CC[C@H]4[C@H](C)CC[C@@H]([C@H]1C)[C@@]24OO3)[C@H]1O[C@@H]2O[C@@]3(C)CC[C@H]4[C@H](C)CC[C@@H]([C@H]1C)[C@@]24OO3 | 56 days | – | >99.9% | – | – | – | –
5 | CCOP(=O)(OCC)O/N=C(/C[C@H]1O[C@@H]2O[C@@]3(C)CC[C@H]4[C@H](C)CC[C@@H]([C@H]1C)[C@@]24OO3)[C@H]1O[C@@H]2O[C@@]3(C)CC[C@H]4[C@H](C)CC[C@@H]([C@H]1C)[C@@]24OO3 | 21.5 days | – | >99.9% | – | – | – | –
6 | CO/N=C(\C[C@H]1O[C@@H]2O[C@@]3(C)CC[C@H]4[C@H](C)CC[C@@H]([C@H]1C)[C@@]24OO3)[C@H]1O[C@@H]2O[C@@]3(C)CC[C@H]4[C@H](C)CC[C@@H]([C@H]1C)[C@@]24OO3 | – | – | – | >99.9% | – | 37 days | –
7 | C[C@H]1[C@@H](/C(C[C@H]2O[C@@H]3O[C@@]4(C)CC[C@H]5[C@H](C)CC[C@@H]([C@H]2C)[C@@]35OO4)=N\OCC2CC2)O[C@@H]2O[C@@]3(C)CC[C@H]4[C@H](C)CC[C@@H]1[C@@]24OO3 | – | – | – | >99.9% | – | 41 days | –
8 | C[C@H]1[C@@H](/C(C[C@H]2O[C@@H]3O[C@@]4(C)CC[C@H]5[C@H](C)CC[C@@H]([C@H]2C)[C@@]35OO4)=N\OC(C)(C)C)O[C@@H]2O[C@@]3(C)CC[C@H]4[C@H](C)CC[C@@H]1[C@@]24OO3 | – | – | – | >99.9% | – | – | –
9 | C[C@H]1[C@@H](C(=O)C[C@H]2O[C@@H]3O[C@@]4(C)CC[C@H]5[C@H](C)CC[C@@H]([C@H]2C)[C@@]35OO4)O[C@@H]2O[C@@]3(C)CC[C@H]4[C@H](C)CC[C@@H]1[C@@]24OO3 | – | – | >99.9% | – | – | – | –
10 | C[C@H]1[C@@H](/C(C[C@H]2O[C@@H]3O[C@@]4(C)CC[C@H]5[C@H](C)CC[C@@H]([C@H]2C)[C@@]35OO4)=N\O)O[C@@H]2O[C@@]3(C)CC[C@H]4[C@H](C)CC[C@@H]1[C@@]24OO3 | 52.5 days | – | >99.9% | – | – | – | –
11 | CO/N=C(/C[C@H]1O[C@@H]2O[C@@]3(C)CC[C@H]4[C@H](C)CC[C@@H]([C@H]1C)[C@@]24OO3)[C@H]1O[C@@H]2O[C@@]3(C)CC[C@H]4[C@H](C)CC[C@@H]([C@H]1C)[C@@]24OO3 | 60 days | >99.9% | >99.9% | >99.9% | 26.3 days | 49 days | Activity (Plasmodium berghei [3]): 98%; MST (Plasmodium berghei [5]): 8.3 days; Activity (Mus musculus): 10.7 g
12 | C=CCO/N=C(/C[C@H]1O[C@@H]2O[C@@]3(C)CC[C@H]4[C@H](C)CC[C@@H]([C@H]1C)[C@@]24OO3)[C@H]1O[C@@H]2O[C@@]3(C)CC[C@H]4[C@H](C)CC[C@@H]([C@H]1C)[C@@]24OO3 | 40.3 days | >99.9% | >99.9% | >99.9% | 41.3 days | 49 days | Activity (Plasmodium berghei [3]): >99%; Activity (Plasmodium berghei [9]): >99.9%; MST (Plasmodium berghei [5]): 46.8 days; MST (Plasmodium berghei [10]): 40.3 days
13 | CO[C@H]1O[C@@H]2O[C@@]3(C)CC[C@H]4[C@H](C)CC[C@@H]([C@H]1C)[C@@]24OO3 [ARTEMETHER] | 40 days | >99.9% | >99.9% | >99.9% | 19 days | – | –
